# Source: paper PMC9359741 (Clinical Cancer Research, 2022)
# Where “and” joins values, the source holds several entries; their conditions need not be identical. Identical values can stand only once. Like-named read-outs stand apart in the source and are kept apart here.
# How the values were obtained:
# [1] = test system: patients with selected advanced solid tumors; assay type: in vivo, human; conditions: Phase 1b
# Outline: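 Adults (≥18 y) with histologically or cytologically confirmed selected advanced solid tumours. Oral test compound started at 200 mg QD, with planned escalation to 400 mg QD, plus anti-PD-1 antibody 2 mg/kg IV every 3 weeks. DLT incidence defined the MTD (DLT criteria in supplement). AEs and lab abnormalities were graded by CTCAE v4.03 in all patients given ≥1 dose and summarized descriptively.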
# [2] = Phase 1b plasma pharmacokinetics of ARRY-382 and metabolites; assay type: in vivo, human; conditions: for RAUC (accumulation ratio), geometric mean (geometric %CV) / Ctrough, geometric mean (geometric %CV) / RCmax (accumulation ratio), geometric mean (geometric %CV) / AUC(0-t) / Cmax / Tmax: Phase 1b; for AUC / AUC(0-t) / Cmax / Tmax: human, plasma, oral; for AUC(0-t): AUClast; for AUC(0-t) / Cmax: geometric mean (geometric %CV); for Tmax: median (range)
# Outline: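 Blood was collected for plasma test compound and its N-oxide, N-desmethyl and sulfate metabolites. Trough samples were taken ≤120 min before the oral dose on cycle 1 day 15 and day 1 of cycles 3–6. Doses were 200–400 mg QD in Phase 1b and 300 mg QD in Phase 2. Non-compartmental parameters were estimated per patient in the PK set, reported as geometric mean (geometric %CV) and Tmax as median (range).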
# [3] = Cycle 2 day 1, ARRY-382 200 mg, n = 4
# [4] = Cycle 2 day 1, ARRY-382 300 mg, n = 4
# [5] = Cycle 2 day 1, ARRY-382 400 mg, n = 3
# [6] = 200 mg, Cycle 1 day 1, ARRY-382 200 mg, n = 6
# [7] = 200 mg, Cycle 2 day 1, ARRY-382 200 mg, n = 4
# [8] = 300 mg, Cycle 1 day 1, ARRY-382 300 mg, n = 6
# [9] = 300 mg, Cycle 2 day 1, ARRY-382 300 mg, n = 4
# [10] = 400 mg, Cycle 1 day 1, ARRY-382 400 mg, n = 7
# [11] = 400 mg, Cycle 2 day 1, ARRY-382 400 mg, n = 3
compound,measurement,setting,value
Cc1cccc(Cn2nc(C3CC3)c3c(NC(=O)c4cnc5cc(OCCN6CCN(C)CC6)ccn45)cccc32)n1 [ARRY-382],ARRY-382-related AEs: Chills,"[1]; ARRY-382 300 mg, N = 6",0 (0.0) n (%)
same,ARRY-382-related AEs: Fatigue,"[1]; ARRY-382 300 mg, N = 6",2 (33.3) n (%)
same,ARRY-382-related AEs: Lipase increased,"[1]; ARRY-382 300 mg, N = 6",4 (66.7) n (%)
same,ARRY-382-related AEs: Nausea,"[1]; ARRY-382 300 mg, N = 6",1 (16.7) n (%)
same,ARRY-382-related AEs: Pruritus,"[1]; ARRY-382 300 mg, N = 6",2 (33.3) n (%)
same,ARRY-382-related AEs: Pyrexia,"[1]; ARRY-382 300 mg, N = 6",0 (0.0) n (%)
same,ARRY-382-related AEs: Rash maculo-papular,"[1]; ARRY-382 300 mg, N = 6",2 (33.3) n (%)
same,ARRY-382-related AEs: Thrombocytopenia,"[1]; ARRY-382 300 mg, N = 6",1 (16.7) n (%)
same,ARRY-382-related AEs: ALT increased,"[1]; ARRY-382 400 mg, N = 7",2 (28.6) n (%)
same,ARRY-382-related AEs: AST increased,"[1]; ARRY-382 400 mg, N = 7",2 (28.6) n (%)
same,ARRY-382-related AEs: All AEs,"[1]; ARRY-382 400 mg, N = 7",5 (71.4%) n (%) and 5 (71.4) n (%)
same,ARRY-382-related AEs: Amylase increased,"[1]; ARRY-382 400 mg, N = 7",1 (14.3) n (%)
same,ARRY-382-related AEs: Blood CPK increased,"[1]; ARRY-382 400 mg, N = 7",2 (28.6) n (%)
same,ARRY-382-related AEs: Blood alkaline phosphatase increased,"[1]; ARRY-382 400 mg, N = 7",2 (28.6) n (%)
same,ARRY-382-related AEs: Chills,"[1]; ARRY-382 400 mg, N = 7",1 (14.3) n (%)
same,ARRY-382-related AEs: Fatigue,"[1]; ARRY-382 400 mg, N = 7",0 (0.0) n (%)
same,ARRY-382-related AEs: Lipase increased,"[1]; ARRY-382 400 mg, N = 7",1 (14.3) n (%)
same,ARRY-382-related AEs: Nausea,"[1]; ARRY-382 400 mg, N = 7",2 (28.6) n (%)
same,ARRY-382-related AEs: Pruritus,"[1]; ARRY-382 400 mg, N = 7",0 (0.0) n (%)
same,ARRY-382-related AEs: Pyrexia,"[1]; ARRY-382 400 mg, N = 7",1 (14.3) n (%)
same,ARRY-382-related AEs: Rash maculo-papular,"[1]; ARRY-382 400 mg, N = 7",1 (14.3) n (%)
same,ARRY-382-related AEs: Thrombocytopenia,"[1]; ARRY-382 400 mg, N = 7",1 (14.3) n (%)
same,ARRY-382-related AEs: ALT increased,"[1]; Total, N = 19",7 (36.8) n (%)
same,ARRY-382-related AEs: AST increased,"[1]; Total, N = 19",8 (42.1) n (%)
same,ARRY-382-related AEs: All AEs,"[1]; Total, N = 19",16 (84.2%) n (%) and 16 (84.2) n (%)
same,ARRY-382-related AEs: Amylase increased,"[1]; Total, N = 19",5 (26.3) n (%)
same,ARRY-382-related AEs: Blood CPK increased,"[1]; Total, N = 19",7 (36.8) n (%)
same,ARRY-382-related AEs: Blood alkaline phosphatase increased,"[1]; Total, N = 19",5 (26.3) n (%)
same,ARRY-382-related AEs: Chills,"[1]; Total, N = 19",2 (10.5) n (%)
same,ARRY-382-related AEs: Fatigue,"[1]; Total, N = 19",4 (21.1) n (%)
same,ARRY-382-related AEs: Lipase increased,"[1]; Total, N = 19",6 (31.6) n (%)
same,ARRY-382-related AEs: Nausea,"[1]; Total, N = 19",3 (15.8) n (%)
same,ARRY-382-related AEs: Pruritus,"[1]; Total, N = 19",4 (21.1) n (%)
same,ARRY-382-related AEs: Pyrexia,"[1]; Total, N = 19",2 (10.5) n (%)
same,ARRY-382-related AEs: Rash maculo-papular,"[1]; Total, N = 19",4 (21.1) n (%)
same,ARRY-382-related AEs: Thrombocytopenia,"[1]; Total, N = 19",2 (10.5) n (%)
same,ARRY-382-related increased ALT,[1]; all patients,36.8%
same,ARRY-382-related increased AST,[1]; all patients,42.1%
same,ARRY-382-related increased CPK,[1]; all patients,36.8%
same,Patients reporting DLTs,[1]; overall,3/19
same,Periorbital edema,[1]; overall,5.3%
same,"RAUC (accumulation ratio), geometric mean (geometric %CV)","[2]; Cycle 2 day 1, ARRY-382 200 mg, n = 3",3.03 (47.9)
same,"Ctrough, geometric mean (geometric %CV)",[2]; [3],576 (59.5) ng/mL
same,"RCmax (accumulation ratio), geometric mean (geometric %CV)",[2]; [3],2.53 (48.2)
same,"RAUC (accumulation ratio), geometric mean (geometric %CV)","[2]; Cycle 2 day 1, ARRY-382 300 mg, n = 2",1.92 (NC)
same,"Ctrough, geometric mean (geometric %CV)",[2]; [4],667 (27.7) ng/mL
same,"RCmax (accumulation ratio), geometric mean (geometric %CV)",[2]; [4],2.51 (95.7)
same,"RAUC (accumulation ratio), geometric mean (geometric %CV)","[2]; Cycle 2 day 1, ARRY-382 400 mg, n = 2",3.52 (NC)
same,"Ctrough, geometric mean (geometric %CV)",[2]; [5],627 (126) ng/mL
same,"RCmax (accumulation ratio), geometric mean (geometric %CV)",[2]; [5],2.28 (54.2)
same,AUC,[2]; 200 mg,22800 ng·h/mL
same,AUC(0-t),[2]; [6],3720 ng·h/mL
same,AUC(0-t),[2]; [7],22800 ng·h/mL
same,Cmax,[2]; [6],773 ng/mL
same,Cmax,[2]; [7],1560 ng/mL
same,Tmax,[2]; [6],2 h
same,Tmax,[2]; [7],2 h
same,AUC,[2]; 300 mg,30600 ng·h/mL
same,AUC(0-t),[2]; [8],4890 ng·h/mL
same,AUC(0-t),[2]; [9],30600 ng·h/mL
same,Cmax,[2]; [8],995 ng/mL
same,Cmax,[2]; [9],2260 ng/mL
same,Tmax,[2]; [8],4.01 h
same,Tmax,[2]; [9],4.18 h
same,AUC,[2]; 400 mg,30800 ng·h/mL
same,AUC(0-t),[2]; [10],6790 ng·h/mL
same,AUC(0-t),[2]; [11],30800 ng·h/mL
same,Cmax,[2]; [10],1330 ng/mL
same,Cmax,[2]; [11],2560 ng/mL
same,Tmax,[2]; [10],4.07 h
same,Tmax,[2]; [11],1.98 h
